This is a sample that favours compounds with a hit; in the whole collection about 1.4% have one here.
EBNA-1 inhibitor: EBNA-1 DNA-binding inhibitors, primary screen, biochemical, fluorescence polarization; inhibition, % at 14.8 µM; AID 1950, 2009; hit rate 0.34% among 300,000; in the data active = inhibition above about 28%
ZTA DNA inh: ZTA (EBV) inhibition in EBNA-1 counter-screen; P03206; ZTA-DNA binding, fluorescence polarization; inhibition, % at 11 µM; hit rate 0.15% among 320,000; in the data active = inhibition above about 33%
Target sequence (P03206 whole entry, looked up): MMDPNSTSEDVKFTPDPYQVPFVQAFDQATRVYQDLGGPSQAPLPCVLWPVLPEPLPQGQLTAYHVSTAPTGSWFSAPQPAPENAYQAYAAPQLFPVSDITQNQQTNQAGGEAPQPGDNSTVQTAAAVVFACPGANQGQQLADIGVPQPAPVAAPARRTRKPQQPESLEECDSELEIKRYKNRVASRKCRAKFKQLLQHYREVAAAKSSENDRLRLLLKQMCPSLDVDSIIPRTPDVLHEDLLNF
Fh CTSL1 inh: Fasciola hepatica cathepsin L1 inhibitors, primary screen, counter-screen for PFM18AAP inhibitor project, biochemical, QFRET, fluorogenic peptide substrate; recombinant F. hepatica cathepsin L1, Z-Leu-Arg-MCA fluorescence; inhibition, % at 5.96 µM; hit rate 0.49% among 300,000; AID 1906, 2009;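 active = inhibition above the mean of all tested compounds plus 3 SD, set per screening campaign, cut at about 17% in these data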
HCV NS3 hel inh: inhibitors of HCV NS3 helicase, primary screen, biochemical, Cy5 molecular beacon fluorescence; Hepatitis C virus NS3 helicase; NS3 helicase DNA unwinding; inhibition, % at 10.9 µM; hit rate 0.56% among 290,000;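 active = inhibition above the mean of all tested compounds plus 3 SD, set per campaign, cut at about 35% in these data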
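Test system: hepatitis C virus NS3 helicase domain fragment enzyme. Also added: annealed dual-labelled DNA beacon duplex, ATP-started. Timing: 60 min unwinding reaction at 25 °C after ATP addition. Technique: Cy5 fluorescence. Measure: % inhibition of unwinding.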
EBNA-1 confirm: EBNA-1 DNA-binding inhibitors, retest, confirmation, biochemical, fluorescence polarization, triplicate; hit rate 35% among 830; Recombinant EBNA-1 DBD, Cy5-DNA fluorescence polarization; inhibition, % at 14.8 µM; shares compounds with EBNA-1 inhibitor; AID 2292, 2010;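 active = mean inhibition across replicates above a set limit taken from the earlier primary screen, cut at about 28% in these data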
ZTA counter trip: EBV Zta DNA binding inhibitors, counter-screen for EBNA-1 inhibitor project, biochemical, fluorescence polarization, triplicate; inhibition, % at 11.1 µM; Zta-ZRE DNA binding, Cy5 fluorescence polarization; 830 tested, under 10 active; shares compounds with EBNA-1 inhibitor;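 active = mean inhibition over triplicates above a set limit taken from the primary EBNA-1 screen, cut at about 37% in these data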;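 also: purified full length Zta protein with Cy5 labeled ZRE DNA probe; inhibitors lower polarization by freeing the labeled DNA probe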
A number is an active result; n = inactive; x = no result shown.

SMILES	EBNA-1 inhibitor	ZTA DNA inh	Fh CTSL1 inh	HCV NS3 hel inh	EBNA-1 confirm	ZTA counter trip
COc1ccc2cc(/C=N/NC(=O)c3ccc(CN(c4ccc(C)c(C)c4)S(C)(=O)=O)cc3)c(Cl)nc2c1	53	n	n	n	n	n
O=C(Nc1cccs1)Nc1ccccc1Cl	n	n	n	n	x	x
O=S(=O)(c1ccc2nc(-c3ccccc3)[nH]c2c1)N1CCN(c2ccc(Cl)cc2)CC1	37	n	n	n	n	n
CCOC(=O)c1cc2cc(CC(=O)c3ccc(OCC)cc3O)ccc2o1	27.8	n	n	n	29.6	n
Cc1cc2c(Nc3ccc(C(=O)O)cc3)ncnc2s1	97	n	n	n	n	n
Cc1ccc2c(c1)nnn2C1CCN(S(=O)(=O)c2ccc(C(=O)NC3CCCC3)cc2)CC1	34.9	n	n	n	35.6	n
Cc1cccc(COC(=O)Nc2ccc(NC(=O)c3ccccc3Cl)cc2)c1	47.8	n	n	n	n	n
Cc1[nH]c2ccccc2c1/C=C/C(=O)c1ccncc1	38	n	n	n	n	n
CCCNC(=O)Cn1c(=O)oc2cc(S(=O)(=O)N3CCCC3)ccc21	n	n	n	n	x	x
Cc1cc(NC(=O)CN2CCCCC2)n(-c2ccccc2)n1	n	n	n	n	x	x
CCn1cc(/C=N/NC(=O)c2cc3c(ccc4ccccc43)o2)c2ccccc21	62	n	n	n	n	n
C=CCn1c(SCC(=O)NCc2ccco2)nc2sc(C)c(C)c2c1=O	41.6	n	n	n	n	n
Cc1ccc(C(=O)Oc2oc(-c3ccco3)nc2C=Nc2ccccc2)cc1	x	x	x	n	x	x
COc1ccc(C(=O)NC2CC(C)(C)Cc3c2cnn3-c2ccccc2)cc1OC (centres undefined)	n	n	n	n	x	x
Cc1cccc(N2CC(C(=O)Nc3ccc(S(=O)(=O)N4CCOCC4)cc3)CC2=O)c1 (centres undefined)	n	n	n	n	x	x
Cc1noc(C)c1S(=O)(=O)N1CCN(c2ccc(Cl)cc2)CC1	n	n	n	n	x	x
Cc1cc(NC(=O)CSc2nnc(NC(=O)C3CC(=O)N(c4ccccc4)C3)s2)no1 (centres undefined)	83.4	n	n	n	n	n
CN(C)c1cccc2c(S(=O)(=O)N3CCOCC3)cccc12	n	n	n	n	x	x
COc1ccccc1NC(=O)C1CC(=O)OC1c1ccccc1 (centres undefined)	n	n	n	n	x	x
CCOc1cc(C)c(C(C)C)cc1S(=O)(=O)n1cnc(C)c1	n	n	n	n	x	x
COc1ccc(CNc2nc(NCc3ccc(OC)cc3)n(C(C)=O)n2)cc1	65.4	n	n	n	72.0	n
CN(Cc1ccco1)S(=O)(=O)c1ccc2c(c1)CCN2C(=O)CCC(=O)O	n	n	n	n	x	x
Cc1ccccc1NC(=O)Cc1nc(COC(=O)CCC(=O)c2ccccc2)cs1	x	n	x	x	x	x
CC(=O)N(C)C1=C(N2CCOCC2)C(=O)c2ccccc2C1=O	n	n	n	n	x	x
Cn1c(Cn2nnc3ccccc32)nnc1SCC(=O)N1c2ccccc2CCc2ccccc21	n	n	n	n	x	x
SMILES	EBNA-1 inhibitor	ZTA DNA inh	Fh CTSL1 inh	HCV NS3 hel inh	EBNA-1 confirm	ZTA counter trip
COc1ccc(/C=C(/NC(=O)c2ccc(OC)c(OC)c2)C(=O)NCCc2c[nH]c3ccccc23)cc1	n	n	n	n	x	x
Cc1ccc(NC(=O)NCc2ccc3c(c2)OCO3)cc1C	30	n	n	n	n	n
Cc1n[nH]c(=O)c2c(NC(=O)CSc3ncccn3)oc(C)c12	n	n	n	x	x	x
COc1cc(C)nc(N(C)C(C)=O)n1	n	n	n	n	x	x
COc1ccc2cc(/C=N/NC(=O)CN(c3ccccc3)S(=O)(=O)c3ccccc3)c(Cl)nc2c1	35	n	n	n	n	n
Cc1ccc2nc(NC(=O)COC(=O)CSc3nc(C)cc(C)n3)sc2c1	n	n	n	n	x	x
Cc1ccc(NC(=S)NCc2ccc3c(c2)OCO3)cc1C	n	n	n	n	x	x
COC(=O)COc1ccc(/C=N/NC(=O)c2ccc(N(Cc3ccccc3)S(C)(=O)=O)cc2)cc1	67	n	n	n	n	n
COc1ccc(CC2(CO)CCN(Cc3ccc(NC(C)=O)cc3)CC2)cc1	45.9	n	n	n	n	n
CCN(/N=C/c1ccc(Cl)cc1)c1cc(=O)n(C)c(=O)[nH]1	37	n	n	n	n	n
N#Cc1ccsc1NC(=O)COC(=O)c1cc2ccccc2cc1O	48.4	n	n	n	n	n
CCCCNC1CCS(=O)(=O)C1 (centres undefined)	n	n	n	n	x	x
Cn1c(C(=O)N2CCN(c3nc4ccccc4s3)CC2)cc2sccc21	50.9	n	n	n	30.8	n
O=S(=O)(Nc1cc(Sc2cccc3cccnc23)c(O)c2ccccc12)c1ccc(F)cc1	32.7	n	n	n	n	n
COc1ccc2cc(C(=O)/C=C/c3cc(OC)c(OC)c(OC)c3)ccc2c1	47.9	n	n	n	n	n
COc1ccc(CC(=O)Nc2ccc3c(C)cc(=O)oc3c2)cc1OC	40.1	n	n	n	n	n
Cc1cc2cc(CNC(=O)c3ccc(S(=O)(=O)N4CCCC4)cc3)ccc2n1C	33	n	n	n	n	n
COc1ccc(/C=C/C(=O)Nc2ccc(N3CCOCC3)cc2)cc1	n	n	n	n	x	x
O=C(Cc1ccc(-n2cccc2)cc1)NCc1cccs1	32.5	n	n	n	n	n
O=C(Nc1ccc(C(F)(F)F)cc1)c1csc(-c2ccncc2)n1	n	n	n	n	x	x
CCC(C)NC(=O)NC(=O)CSc1nnc(-c2ccccc2F)n1C1CC1 (centres undefined)	n	n	n	n	x	x
O=C(COC(=O)c1cc(Br)ccc1O)Nc1ccc2c(c1)OCCO2	49	n	n	x	n	n
CCOc1ccc(N2C(=O)CC(NC3CCN(C(=O)c4cccc(Cl)c4)CC3)C2=O)cc1 (centres undefined)	50.1	n	n	n	n	n
COc1cc(C(=O)NC2CC(C)(C)Cc3c2cnn3-c2ccccc2)cc(OC)c1OC (centres undefined)	32	n	n	n	34	n
CCOc1ccc(C(=O)NC(=S)Nc2ccc(NC(=O)CC)cc2)cc1[N+](=O)[O-]	n	n	n	n	x	x
COc1cc2cccc(OC)c(=O)c2c(O)c1OC	n	n	n	n	x	x

Screens from PubChem.
